The values below come from ChEMBL document CHEMBL4385623, “Advances in the structural studies of antibiotic potentiators against Escherichia coli” (2019).

≈ marks a conversion by molar mass, not a printed value. Calls of active or inactive are those of the source. No cut-off for these calls is given here. Peptide text beside a SMILES is read from it. * marks the point of attachment. βNA = c1ccc2cc(N*)ccc2c1 A value given as a limit tells only on which side of the number the result lay.

The test system of test [1] is Escherichia coli. Put plainly: Antibacterial activity against Escherichia coli ATCC 25922 incubated for 24 hrs by spectrophotometric based assay. It counts as functional. To be noted: ATCC 25922, 24 h. The procedure, abridged: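 Intrinsic MIC by broth microdilution. Log-phase cells at 5 × 10^5 CFU/ml in cation-adjusted Mueller-Hinton broth with two-fold serial dilutions of test compound. Aerobic incubation 24 h at 37 °C, then OD600 read. MIC is the lowest concentration giving ≥90% growth inhibition versus drug-free controls.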

Test [2] relates to Escherichia coli. Put plainly: Potentiation of clarithromycin-induced antibacterial activity against Escherichia coli ATCC 25922 assessed as fold reduction in clarithromycin MIC at 12.5 ug/ml incubated for 24 hrs by spectrophotometric based assay.
In test [3] the test system is Escherichia coli. Nature of the test: Potency index, ratio of potentiation of clarithromycin-induced antibacterial activity of PAbetaN to potentiation of clarithromycin-induced antibacterial activity of test compound against Escherichia coli ATCC 25922 assessed as fold reduction in clarithromycin MIC at 12.5 uM incubated for 24 hrs by spectrophotometric based assay. It is filed as functional.

Test [4] has as its system Escherichia coli ATCC 25922. Nature of the test: Inhibition of AcrAB-TolC efflux pump in Escherichia coli ATCC 25922 assessed as inhibition of Hoechst 33342 efflux at 1.56 to 12.5 ug/ml pre-incubated for 5 mins followed by glucose addition by Hoechst 33342 staining based fluorescence assay. An outline of the steps: (§1)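 Overnight cells washed and resuspended in PBS + 1 mM MgCl2 to OD600 1.0. Energy depleted with 3.13 μM CCCP for 20 min at 37 °C. Loaded with 10 μM Hoechst 33342 for 20 min, then mixed with compound (1/32–¼ MIC, DMSO vehicle) and preincubated 5 min at 37 °C. Efflux started with 50 mM glucose. Fluorescence (ex 355/em 460 nm) read each minute for 40 min at 37 °C.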

Test [5] relates to Escherichia coli. Put plainly: Induction of outer membrane permeabilization in Escherichia coli ATCC 25922 assessed as increase in NPN uptake at 1.56 to 12.5 ug/ml incubated for 10 mins by fluorescence assay. It is filed as functional, organism-based. An outline of the steps: (§2)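 Log-phase cells grown in CAMH, washed, and resuspended in PBS to OD600 1.0. NPN added at 10 μM final for 10 min at room temperature. Compound (1/32–¼ MIC, DMSO vehicle) added, four replicates, then 10 min in the dark at room temperature. Fluorescence read at ex 350/em 420 nm. The 10-min average, minus vehicle wells, is the corrected value.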

The test system of test [6] is Escherichia coli. Put plainly: Induction of outer membrane permeabilization in Escherichia coli ATCC 25922 assessed as increase in propidium iodide uptake at 1.56 to 12.5 ug/ml by propidium iodide staining based flow cytometric analysis. It is filed as functional, organism-based. An outline of the steps:
(§3)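 Flow cytometry. Log-phase cells grown in CAMH and diluted in PBS to 4 × 10^6 CFU/ml. Compound added at 1/32–¼ MIC (DMSO vehicle controls), in triplicate. Propidium iodide added at 50 μM final; 1 h in the dark at room temperature. Excitation 488 nm, emission 620/30 nm, 30,000 cells per sample. Result is percent PI-positive cells.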
(A flow cytometer gives signals particle by particle.)

Test [7] concerns Escherichia coli. Nature of the test: Induction of inner membrane permeabilization in Escherichia coli ATCC 25922 assessed as increase in propidium iodide uptake at 1.56 to 12.5 ug/ml by PI staining based flow cytometric analysis. It is filed as functional, organism-based. The procedure, abridged:
as §3

The test system of test [8] is Escherichia coli. Put plainly: Disruption of membrane potential in Escherichia coli ATCC 25922 at 12.5 ug/ml incubated fro 30 mins by DiOC2 probe based flow cytometric analysis. It counts as functional, organism-based. An outline of the steps: (§4)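 Log-phase cells grown in CAMH, diluted in PBS to 2 × 10^6 CFU/ml, and treated with compound at ¼ MIC. Controls were DMSO vehicle and 2 μg/ml CCCP, with 0.2% DMSO in all tubes, in triplicate. DiOC2 added at 30 μM; 30 min in the dark at room temperature. Flow cytometry at 488 nm excitation, 10,000 cells. Red (620/30) to green (525/20) fluorescence ratio reported.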

In test [9] the test system is Escherichia coli ATCC 25922. Put plainly: Inhibition of AcrAB-TolC efflux pump in Escherichia coli ATCC 25922 assessed as inhibition of Hoechst 33342 efflux at 3.13 to 25 ug/ml pre-incubated for 5 mins followed by glucose addition by Hoechst 33342 staining based fluorescence assay. The procedure, abridged:
as §1

Test [10] deals with Escherichia coli. Nature of the test: Induction of outer membrane permeabilization in Escherichia coli ATCC 25922 assessed as increase in NPN uptake at 3.13 to 25 ug/ml incubated for 10 mins by fluorescence assay. It is filed as functional, organism-based. An outline of the steps: as §2
In test [11] the test system is Escherichia coli. Put plainly: Induction of outer membrane permeabilization in Escherichia coli ATCC 25922 assessed as increase in propidium iodide uptake at 3.13 to 25 ug/ml by PI staining based flow cytometric analysis. It is filed as functional, organism-based. The procedure, abridged:
as §3

The subject of test [12] is Escherichia coli. Nature of the test: Induction of inner membrane permeabilization in Escherichia coli ATCC 25922 assessed as increase in propidium iodide uptake at 3.13 to 25 ug/ml by PI staining based flow cytometric analysis. It counts as functional, organism-based. An outline of the steps:
as §3

Test [13] deals with Escherichia coli. Put plainly: Disruption of membrane potential in Escherichia coli ATCC 25922 at 25 ug/ml incubated fro 30 mins by DiOC2 probe based flow cytometric analysis. It counts as functional, organism-based. An outline of the steps: as §4
The test system of test [14] is Escherichia coli. Nature of the test: Increase in membrane potential in Escherichia coli ATCC 25922 at 25 ug/ml incubated fro 30 mins by DiOC2 probe based flow cytometric analysis. It counts as functional, organism-based. An outline of the steps: as §4

In test [1], `NCCC[C@@H](N)CNC(=O)C(CCc1ccccc1)CCc1ccccc1` gave an MIC of 50 µg/mL (≈ 136 µM). Moreover, the “fold change (FC)” value in test [2] worked out at 16.
As to `NCCC[C@H](N)C(=O)NC(CCc1ccccc1)CCc1ccccc1`, the MIC in test [1] was greater than 100 µg/mL. Further, the “fold change (FC)” value in test [2] was 4.
In test [1], `NC[C@@H](N)CCCNC(=O)C(CCc1ccccc1)CCc1ccccc1` displayed a minimum inhibitory concentration (MIC) of 100 µg/mL (≈ 272 µM). For the same compound, the “fold change (FC)” value in [2] is 32.
Compound `NCCC[C@H](N)CNC(=O)CCCc1ccccc1` displayed an MIC in [1] greater than 200 µg/mL. In addition, the “fold change (FC)” value in [2] was 1.
In [1], `NCC[C@H](N)CCNC(=O)C(CCc1ccccc1)CCc1ccccc1` showed an MIC of 200 µg/mL (≈ 544 µM). The “fold change (FC)” value in [2] stood at 16.
As to `NCCC[C@H](N)CNC(=O)CC(CCc1ccccc1)CCc1ccccc1`, in test [3], the Ratio is reported as 128. Moreover, the inhibition result in [4] is “Dose-dependent effect”. The Activity entry in test [5] was “Dose-dependent effect”. Further, the result in test [6] and in test [7] was Active. Inhibition of growth in test [1] (MIC) required 50 µg/mL (≈ 131 µM). Further, the result in test [8] was inactive. Moreover, the “fold change (FC)” value in test [2] was 512.
In the case of `NC[C@@H](N)CCCNCC(CCc1ccccc1)CCc1ccccc1`, the minimum inhibitory concentration (MIC) in [1] amounted to 100 µg/mL (≈ 283 µM). The “fold change (FC)” value in test [2] worked out at 32.
On to `NCC[C@H](N)CNC(=O)C(CCc1ccccc1)CCc1ccccc1`, for which, in test [1], the MIC was 100 µg/mL (≈ 283 µM). For the same compound, in test [2], the fold change (FC) is 2.
In test [1], `CN(C[C@@H](N)CCCN)C(=O)C(CCc1ccccc1)CCc1ccccc1` came in with an MIC greater than 200 µg/mL. Moreover, the “fold change (FC)” value in [2] came to 1.
For `NCCC[C@H](N)CNC(=O)CCc1ccccc1`, the MIC in test [1] is greater than 200 µg/mL. Moreover, in [2], the “fold change (FC)” value was found to be 1.
In turn, `N=C(N)NCCC[C@H](NC(=O)[C@@H](N)Cc1ccccc1)C(=O)Nc1ccc2ccccc2c1` [PABETAN] (H-Phe-Arg-βNA) gave an MIC in [1] greater than 200 µg/mL. For the same compound, the “fold change (FC)” value in test [2] stood at 4.
For `NNCCC[C@H](N)CNC(=O)C(CCc1ccccc1)CCc1ccccc1`, it took 200 µg/mL (≈ 523 µM) to inhibit growth in test [1] (MIC). The “fold change (FC)” value in test [2] was determined as 1.
`NCCC[C@H](N)CNC(=O)C(c1ccccc1)c1ccccc1`: the MIC in [1] is greater than 200 µg/mL. In addition, in test [2], the “fold change (FC)” value is on record as 2.
In test [1], `NCCC[C@H](N)CNC(=O)C(CCc1ccccc1)CCc1ccccc1` showed a minimum inhibitory concentration (MIC) of 50 µg/mL (≈ 136 µM). The “fold change (FC)” value in [2] is listed as 16.
For `CN[C@@H](CCCN)CNC(=O)C(CCc1ccccc1)CCc1ccccc1`, in that order: greater than 200 µg/mL and 1.
For `NCC[C@H](N)CCNCC(CCc1ccccc1)CCc1ccccc1` the same measures were 50 µg/mL (≈ 141 µM) and 64.
The compound `CN(C)CCC[C@H](N)CNC(=O)C(CCc1ccccc1)CCc1ccccc1` had an MIC in test [1] of 200 µg/mL (≈ 506 µM). Besides, the “fold change (FC)” value in [2] is reported as 2.
For `NCCC[C@H](N)CNC(=O)C(Cc1ccccc1)Cc1ccccc1` the same measures were greater than 200 µg/mL and 1.
For `CN(C)[C@@H](CCCN)CNC(=O)C(CCc1ccccc1)CCc1ccccc1` the same measures were 100 µg/mL (≈ 253 µM) and 2.
Regarding `NCCC[C@H](N)CNCC(CCc1ccccc1)CCc1ccccc1`, in [3], the Ratio is listed as 32. Also, in test [9], the inhibition result is “Dose-dependent effect”. For the same compound, the Activity result in test [10] is “Dose-dependent effect”. Further, the outcome in test [11], in test [12] and in [14] was Active. Moreover, in test [1], the MIC is 100 µg/mL (≈ 283 µM). For the same compound, the outcome in test [13] was inactive. Moreover, in [2], the “fold change (FC)” value is 128.
`N=C(N)NCCC[C@H](N)CNC(=O)C(CCc1ccccc1)CCc1ccccc1` registered an MIC in test [1] greater than 200 µg/mL. Further, the “fold change (FC)” value in test [2] is 4.
Turning to `NCCC[C@H](N)CNC(=O)CC(c1ccccc1)c1ccccc1`, the minimum inhibitory concentration (MIC) in test [1] was greater than 200 µg/mL. Further, the “fold change (FC)” value in [2] came out at 1.
Turning to `CNCCC[C@H](N)CNC(=O)C(CCc1ccccc1)CCc1ccccc1`, inhibition of growth in [1] (MIC) required 50 µg/mL (≈ 131 µM). Moreover, the “fold change (FC)” value in test [2] was found to be 2.
`NC[C@H](N)CNC(=O)C(CCc1ccccc1)CCc1ccccc1`: the minimal inhibitory concentration (MIC) in [1] was determined as 200 µg/mL (≈ 589 µM). Besides, in test [2], the fold change (FC) was 16.
In test [1], `NCCC[C@H](N)CNC(=O)CC(Cc1ccccc1)Cc1ccccc1` showed a minimal inhibitory concentration (MIC) of 200 µg/mL (≈ 566 µM). Further, the “fold change (FC)” value in test [2] was 16.

By MIC is commonly meant the least concentration at which growth counts as inhibited. A low value points to greater potency.
